# Source: ChEMBL document CHEMBL1681778, “Synthesis and biological evaluation of 2,4-diaminoquinazoline derivatives as novel heat shock protein 90 inhibitors” (Bioorg Med Chem Lett, 2011)
# Activity calls are given as the source filed them. The rule behind the calls is not given here.
# Legend:
# MCF7 [1] = assay: Cytotoxicity against human MCF7 cells at 10 uM after 2 days by MTT assay; assay type: functional; conditions: MCF7, 48 h
# DU-145 [2] = assay: Cytotoxicity against human DU145 cells after 2 days by MTT assay; assay type: functional, cell-based; conditions: DU-145, 48 h
# In short: (§1)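 Cells grown in RPMI 1640 with 10% heat-inactivated FBS at 37 °C and 5% CO2. Seeded at 3 × 10³ cells/well, then given a range of sample concentrations in duplicate for two days. Read by MTT-type dye and solubilization/stop solution, left overnight at room temperature to dissolve formazan, with OD at 570 nm.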
# HT-29 [3] = assay: Cytotoxicity against human HT-29 cells after 2 days by MTT assay; assay type: functional, cell-based; conditions: HT-29, 48 h; in short: as §1
# HCT-116 [4] = assay: Cytotoxicity against human HCT116 cells at 10 uM after 2 days by MTT assay; assay type: functional; conditions: HCT-116, 48 h
# HCT-116 [5] = assay: Cytotoxicity against human HCT116 cells after 2 days by MTT assay; assay type: functional, cell-based; conditions: HCT-116, 48 h; in short: as §1
# [6] = Cytotoxicity against human A375P cells after 2 days by MTT assay; assay type: functional, cell-based; conditions: 48 h; in short: as §1
# DU-145 [7] = assay: Cytotoxicity against human DU145 cells at 10 uM after 2 days by MTT assay; assay type: functional; conditions: DU-145, 48 h
# HT-29 [8] = assay: Cytotoxicity against human HT-29 cells at 10 uM after 2 days by MTT assay; assay type: functional; conditions: HT-29, 48 h
# MCF7 [9] = assay: Cytotoxicity against human MCF7 cells after 2 days by MTT assay; assay type: functional, cell-based; conditions: MCF7, 48 h; in short: as §1
# [10] = target: T1, Heat shock protein HSP90 (Homo sapiens) (UniProt P07900+P08238); assay: Inhibition of HSP90 in human MCF7 cells assessed as induction of HSP70 expression at 5 uM after 24 hrs by Western blotting; assay type: cell-based
# In short: (§2)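 MCF-7 cells seeded at 10⁵ cells/well and grown to 60% confluency. Treated with compounds at 5 µM in 0.4% DMSO for 24 h, with DMSO alone as control. Her2 and Hsp70 levels detected by western blot.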
# [11] = target: T1, Heat shock protein HSP90 (Homo sapiens); assay: Inhibition of HSP90 in human MCF7 cells assessed as reduction of Her2 protein level at 5 uM after 24 hrs by Western blotting relative to control; assay type: cell-based; in short: as §2
# [12] = Cytotoxicity against human A375P cells at 10 uM after 2 days by MTT assay; assay type: functional; conditions: 48 h
inhibition [10],inhibition [11] [%],Structure (SMILES),inhibition at 10 µM (MCF7 [1]) [%],IC50 (DU-145 [2]) [µM],IC50 (HT-29 [3]) [µM],inhibition at 10 µM (HCT-116 [4]) [%],IC50 (HCT-116 [5]) [µM],IC50 [6] [µM],inhibition at 10 µM (DU-145 [7]) [%],inhibition at 10 µM (HT-29 [8]) [%],IC50 (MCF7 [9]) [µM],inhibition at 10 µM [12] [%]
,,COc1ccc(Nc2nc(NCc3ccco3)c3ccccc3n2)cc1,64.5,35,12.2,,,,,,,
,,COc1ccc(Nc2nc(NCc3ccco3)c3cc(F)ccc3n2)cc1,,11.6,4.34,74,6.15,7.66,55.4,86.2,,
,,CN(C)CCNc1nc(NCc2ccco2)c2ccccc2n1,,,,,,,20,21.7,,
Active,> 50,Cc1cccc(N2CCN(CCCCNc3nc(NCc4ccco4)c4ccccc4n3)CC2)c1C,95.8,1.07,0.86,94.3,0.84,3.9,93.6,94.2,3.14,
,,c1coc(CNc2nc(NCCCN3CCOCC3)nc3ccccc23)c1,,79.9,23.9,,,,,,,
,,Fc1ccc2nc(NCCN3CCN(c4cccc(Cl)c4Cl)CC3)nc(NCc3ccco3)c2c1,95.5,,,,1.01,2.42,,,,
Active,< 50,Cc1cccc(N2CCN(CCCCNc3nc(NCc4ccco4)c4cc(F)ccc4n3)CC2)c1C,97.7,3.32,1.83,97.4,0.82,3.28,93.4,96.1,3.13,97.5
,,c1coc(CNc2nc(NCCN3CCOCC3)nc3ccccc23)c1,95.8,,,,,,,,2.12,
,,CCN(CC)CCNc1nc(NCc2ccco2)c2ccccc2n1,,> 100,11.3,62.6,25.9,34.9,28.5,75.1,,
,,CCN(CC)CCNc1nc(NCc2ccco2)c2cc(F)ccc2n1,,,,26.4,,,26.6,27.5,,7.67
,,c1coc(CNc2nc(NCCCCN3CCOCC3)nc3ccccc23)c1,,6.24,1.34,79.8,2.1,5.23,52.3,68.7,,59.2
,,Fc1ccc2nc(NCCN3CCOCC3)nc(NCc3ccco3)c2c1,,,,12.8,,,27.8,9.68,,28.6
,,Cc1cccc(N2CCN(CCCNc3nc(NCc4ccco4)c4cc(F)ccc4n3)CC2)c1C,,2.66,1.05,97.3,1.14,2.83,95.9,96.7,,97.6
Active,< 50,Cc1cccc(N2CCN(CCCNc3nc(NCc4ccco4)c4ccccc4n3)CC2)c1C,95.9,0.93,0.84,93.2,0.77,3.04,91.5,94,3.31,
Active,> 50,Clc1cccc(N2CCN(CCCCNc3nc(NCc4ccco4)c4ccccc4n3)CC2)c1Cl,95.8,3.87,3.37,94.7,3.2,3.75,94.3,94.8,2.97,
,,Fc1ccc2nc(NCCCN3CCOCC3)nc(NCc3ccco3)c2c1,,> 100,9.32,52.1,25.3,22.5,26.7,83.1,,
,,CCCCNc1nc(NCc2ccco2)c2cccc(F)c2n1,87,,,,1.33,2.63,,,,
,,COc1cccc2c1C(=O)c1c(O)c3c(c(O)c1C2=O)C[C@@](O)(C(=O)CO)C[C@@H]3O[C@H]1C[C@H](N)[C@H](O)[C@H](C)O1 [DOXORUBICIN],,,0.82,,,,,,,
,,CCCCCNc1nc(NCc2ccco2)c2cc(F)ccc2n1,94.4,7.24,4.03,94.2,4.1,7.34,83.6,,,
,,CCCCNc1nc(NCc2ccco2)c2ccccc2n1,66.7,4.99,2.94,94.8,5.47,9.2,89.9,92.3,,
,,CCCCNc1nc(NCc2ccco2)c2cc(F)ccc2n1,,5.91,3.04,87.8,4.31,8.48,75.4,88.1,,
,,Fc1ccc2nc(NCCCCN3CCN(c4cccc(Cl)c4Cl)CC3)nc(NCc3ccco3)c2c1,,0.67,0.39,97.1,0.52,2.65,95.5,96.3,,97.3
Active,> 50,Clc1cccc(N2CCN(CCCNc3nc(NCc4ccco4)c4ccccc4n3)CC2)c1Cl,95.8,3.71,3.37,94.5,3.36,3.36,93.2,94.1,2.98,
,,CCCCCNc1nc(NCc2ccco2)c2ccccc2n1,,11.5,6.73,,,,,,,
,,Fc1ccc2nc(NCCCCN3CCOCC3)nc(NCc3ccco3)c2c1,,6.46,1.36,82,2.14,4.44,57.6,76.8,,62
,,CN(C)CCCNc1nc(NCc2ccco2)c2ccccc2n1,,51,4.45,,,,,,,
,,c1coc(CNc2nc(NCCCN3CCCC3)nc3ccccc23)c1,,35.3,6.01,67.5,16.1,19.4,40.1,87.5,,
